Data reported in ChEMBL document CHEMBL1255211, “Novel azulene-based derivatives as potent multi-receptor tyrosine kinase inhibitors” (Bioorg Med Chem Lett, 2010).

Assays:
[1] = target: T1, Receptor-type tyrosine-protein kinase FLT3 (Homo sapiens, UniProt P36888); assay: Inhibition of FLT3 by time resolved fluorescence method
T1 sequence (P36888 whole entry): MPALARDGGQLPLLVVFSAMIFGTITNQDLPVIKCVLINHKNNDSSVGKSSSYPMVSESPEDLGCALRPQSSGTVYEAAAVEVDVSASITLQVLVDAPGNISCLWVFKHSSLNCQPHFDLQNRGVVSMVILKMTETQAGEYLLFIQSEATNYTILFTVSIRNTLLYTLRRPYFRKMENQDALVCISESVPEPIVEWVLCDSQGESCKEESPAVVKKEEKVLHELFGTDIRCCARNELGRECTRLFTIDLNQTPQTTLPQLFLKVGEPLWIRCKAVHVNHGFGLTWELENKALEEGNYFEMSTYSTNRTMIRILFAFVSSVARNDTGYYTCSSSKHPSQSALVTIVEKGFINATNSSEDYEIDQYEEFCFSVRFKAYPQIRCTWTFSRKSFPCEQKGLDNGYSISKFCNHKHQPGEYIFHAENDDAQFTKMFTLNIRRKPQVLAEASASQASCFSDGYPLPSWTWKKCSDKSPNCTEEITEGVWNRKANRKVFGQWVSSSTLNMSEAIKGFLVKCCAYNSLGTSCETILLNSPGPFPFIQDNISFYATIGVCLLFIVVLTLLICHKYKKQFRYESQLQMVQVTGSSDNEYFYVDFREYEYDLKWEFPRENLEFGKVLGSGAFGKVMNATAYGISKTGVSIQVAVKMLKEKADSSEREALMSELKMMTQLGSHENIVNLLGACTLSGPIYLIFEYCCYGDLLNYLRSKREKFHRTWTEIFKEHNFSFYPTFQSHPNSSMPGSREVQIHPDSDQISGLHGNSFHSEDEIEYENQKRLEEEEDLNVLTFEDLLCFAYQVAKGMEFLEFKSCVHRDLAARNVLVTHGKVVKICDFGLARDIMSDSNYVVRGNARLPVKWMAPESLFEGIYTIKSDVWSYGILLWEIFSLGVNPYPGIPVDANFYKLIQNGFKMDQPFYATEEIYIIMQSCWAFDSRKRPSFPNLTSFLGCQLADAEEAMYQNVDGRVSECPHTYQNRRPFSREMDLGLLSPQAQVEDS

MV4-11 [2] = assay: Cytotoxicity against human MV4-11 cells by MTT assay
[3] = AUC in po dosed Sprague-Dawley rat; assay type: ADME, organism-based; conditions: plasma
In short: (§1)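 Overnight-fasted male SD rats got a single intravenous or oral dose, n = 3 per route. Vehicle was 10% N-methyl-2-pyrrolidone, 20% cremophor EL, 70% phosphate-buffered saline. Plasma was prepared from blood by centrifugation, stored at -80 °C and assayed by LC/MS/MS. Parameters came from noncompartmental analysis and are means of three animals.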

[4] = AUC in iv dosed Sprague-Dawley rat; assay type: ADME, organism-based; conditions: plasma; in short: as §1
[5] = Oral bioavailability in Sprague-Dawley rat; assay type: ADME, organism-based; conditions: in vivo; in short: as §1
[6] = target: Vascular endothelial growth factor receptor 2 (Homo sapiens, UniProt P35968); assay: Inhibition of KDR autophosphorylation in HUVEC by Western blot analysis; assay type: cell-based
Chain of Vascular endothelial growth factor receptor 2 (P35968 whole entry): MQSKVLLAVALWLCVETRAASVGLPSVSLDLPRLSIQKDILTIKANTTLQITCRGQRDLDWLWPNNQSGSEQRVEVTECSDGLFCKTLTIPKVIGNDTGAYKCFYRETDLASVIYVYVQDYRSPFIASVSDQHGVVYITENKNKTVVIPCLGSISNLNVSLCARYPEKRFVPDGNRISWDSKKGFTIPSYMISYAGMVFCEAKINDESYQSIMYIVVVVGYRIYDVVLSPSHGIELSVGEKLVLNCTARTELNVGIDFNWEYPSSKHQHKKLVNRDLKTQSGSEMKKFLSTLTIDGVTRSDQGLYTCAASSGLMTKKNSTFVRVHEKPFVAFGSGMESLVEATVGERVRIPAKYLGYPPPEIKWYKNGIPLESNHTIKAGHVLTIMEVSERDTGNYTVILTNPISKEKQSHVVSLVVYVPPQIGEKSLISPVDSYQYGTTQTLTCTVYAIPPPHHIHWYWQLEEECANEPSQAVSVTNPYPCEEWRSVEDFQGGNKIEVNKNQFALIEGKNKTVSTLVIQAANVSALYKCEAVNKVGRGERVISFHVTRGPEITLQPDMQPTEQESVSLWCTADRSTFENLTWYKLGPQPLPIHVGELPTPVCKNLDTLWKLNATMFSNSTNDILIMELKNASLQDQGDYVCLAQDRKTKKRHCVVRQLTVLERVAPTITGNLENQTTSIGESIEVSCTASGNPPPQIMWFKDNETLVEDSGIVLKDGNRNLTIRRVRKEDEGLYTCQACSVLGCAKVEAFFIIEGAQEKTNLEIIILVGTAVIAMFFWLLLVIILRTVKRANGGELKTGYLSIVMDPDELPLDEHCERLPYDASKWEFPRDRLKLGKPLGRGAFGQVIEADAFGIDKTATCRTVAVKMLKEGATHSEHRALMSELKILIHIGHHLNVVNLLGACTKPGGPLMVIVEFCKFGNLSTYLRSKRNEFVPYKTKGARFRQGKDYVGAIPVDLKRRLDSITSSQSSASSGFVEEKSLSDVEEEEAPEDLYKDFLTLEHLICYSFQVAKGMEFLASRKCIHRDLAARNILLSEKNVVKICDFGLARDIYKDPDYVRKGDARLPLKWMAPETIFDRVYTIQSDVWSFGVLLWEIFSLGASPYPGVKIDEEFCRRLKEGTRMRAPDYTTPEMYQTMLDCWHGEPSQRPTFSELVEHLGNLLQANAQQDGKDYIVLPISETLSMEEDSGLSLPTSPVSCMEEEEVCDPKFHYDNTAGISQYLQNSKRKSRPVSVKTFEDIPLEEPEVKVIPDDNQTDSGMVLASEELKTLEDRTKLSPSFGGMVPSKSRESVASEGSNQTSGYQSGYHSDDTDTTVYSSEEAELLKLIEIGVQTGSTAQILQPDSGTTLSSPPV

MV4-11 [7] = assay: Antitumor activity against human MV4-11 cells xenografted in BALB/c mouse assessed as inhibition of tumor growth at 50 mg/kg, po bid for 14 days measured on day 30; assay type: functional
In short: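 Female BALB/c nude mice, 6-8 weeks old, were implanted s.c. in the right flank with 1 × 10⁷ MV4-11 cells. Dosing began at tumor size 200-300 mm³, with four mice per group randomized. Treatment was 50 mg/kg oral gavage b.i.d. for 14 days (day 16 to 29) in 10% NMP/20% Cremophor EL/70% saline vehicle. Calipers gave tumor volume = 0.5 × length × width².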

[8] = target: Receptor-type tyrosine-protein kinase FLT3 (Homo sapiens, UniProt P36888, ITD); assay: Inhibition of FLT3-ITD autophosphorylation in human MV4-11 cells by Western blot analysis; assay type: cell-based
In short: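 Cells were plated at 2-5 × 10⁵ per well and stimulated with the receptor ligand: SCF for c-Kit, VEGF-162 for KDR, FL for FLT-3. Blots were probed with anti-phosphotyrosine PY99 and reprobed with antibodies to c-Kit, KDR or FLT-3.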

[9] = target: Mast/stem cell growth factor receptor Kit (Homo sapiens, UniProt P10721); assay: Inhibition of c-Kit autophosphorylation in human Kasumi-1 cells by Western blot analysis; assay type: cell-based
Chain of Mast/stem cell growth factor receptor Kit (P10721 whole entry): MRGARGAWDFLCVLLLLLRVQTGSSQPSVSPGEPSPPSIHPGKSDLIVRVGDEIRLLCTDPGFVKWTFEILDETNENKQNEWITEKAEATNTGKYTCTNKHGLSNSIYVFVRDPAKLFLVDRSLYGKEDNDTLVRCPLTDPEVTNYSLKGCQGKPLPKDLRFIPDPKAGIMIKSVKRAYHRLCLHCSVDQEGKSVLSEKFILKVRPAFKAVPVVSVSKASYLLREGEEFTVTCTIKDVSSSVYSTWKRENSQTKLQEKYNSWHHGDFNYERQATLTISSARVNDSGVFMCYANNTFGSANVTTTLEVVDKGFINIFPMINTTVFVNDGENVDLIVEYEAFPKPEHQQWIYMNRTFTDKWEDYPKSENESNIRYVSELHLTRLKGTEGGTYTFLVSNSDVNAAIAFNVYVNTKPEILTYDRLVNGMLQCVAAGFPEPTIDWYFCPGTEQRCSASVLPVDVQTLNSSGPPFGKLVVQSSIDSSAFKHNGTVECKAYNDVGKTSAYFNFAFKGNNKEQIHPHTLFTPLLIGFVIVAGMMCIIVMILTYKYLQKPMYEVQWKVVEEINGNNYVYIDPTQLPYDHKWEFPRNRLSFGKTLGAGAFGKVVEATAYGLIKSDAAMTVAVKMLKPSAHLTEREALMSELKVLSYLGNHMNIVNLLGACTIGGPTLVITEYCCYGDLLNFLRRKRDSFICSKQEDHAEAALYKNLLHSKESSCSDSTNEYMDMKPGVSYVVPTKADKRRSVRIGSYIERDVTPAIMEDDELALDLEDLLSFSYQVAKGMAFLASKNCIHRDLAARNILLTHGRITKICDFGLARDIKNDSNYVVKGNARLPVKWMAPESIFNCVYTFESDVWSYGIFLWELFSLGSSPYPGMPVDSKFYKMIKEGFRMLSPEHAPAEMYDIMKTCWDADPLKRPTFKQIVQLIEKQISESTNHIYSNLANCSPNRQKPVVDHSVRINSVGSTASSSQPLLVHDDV

Rattus norvegicus [10] = assay: Elimination half life in iv dosed Sprague-Dawley rat; assay type: ADME, organism-based; conditions: in vivo; in short: as §1
[11] = target: T1, Receptor-type tyrosine-protein kinase FLT3; assay: Inhibition of FLT3 autophosphorylation in human RS4-11 cells by Western blot analysis; assay type: cell-based
[12] = target: Platelet-derived growth factor receptor beta (Homo sapiens, UniProt P09619); assay: Inhibition of PDGFRbeta autophosphorylation by cell based Western blot analysis
Chain of Platelet-derived growth factor receptor beta (P09619 whole entry): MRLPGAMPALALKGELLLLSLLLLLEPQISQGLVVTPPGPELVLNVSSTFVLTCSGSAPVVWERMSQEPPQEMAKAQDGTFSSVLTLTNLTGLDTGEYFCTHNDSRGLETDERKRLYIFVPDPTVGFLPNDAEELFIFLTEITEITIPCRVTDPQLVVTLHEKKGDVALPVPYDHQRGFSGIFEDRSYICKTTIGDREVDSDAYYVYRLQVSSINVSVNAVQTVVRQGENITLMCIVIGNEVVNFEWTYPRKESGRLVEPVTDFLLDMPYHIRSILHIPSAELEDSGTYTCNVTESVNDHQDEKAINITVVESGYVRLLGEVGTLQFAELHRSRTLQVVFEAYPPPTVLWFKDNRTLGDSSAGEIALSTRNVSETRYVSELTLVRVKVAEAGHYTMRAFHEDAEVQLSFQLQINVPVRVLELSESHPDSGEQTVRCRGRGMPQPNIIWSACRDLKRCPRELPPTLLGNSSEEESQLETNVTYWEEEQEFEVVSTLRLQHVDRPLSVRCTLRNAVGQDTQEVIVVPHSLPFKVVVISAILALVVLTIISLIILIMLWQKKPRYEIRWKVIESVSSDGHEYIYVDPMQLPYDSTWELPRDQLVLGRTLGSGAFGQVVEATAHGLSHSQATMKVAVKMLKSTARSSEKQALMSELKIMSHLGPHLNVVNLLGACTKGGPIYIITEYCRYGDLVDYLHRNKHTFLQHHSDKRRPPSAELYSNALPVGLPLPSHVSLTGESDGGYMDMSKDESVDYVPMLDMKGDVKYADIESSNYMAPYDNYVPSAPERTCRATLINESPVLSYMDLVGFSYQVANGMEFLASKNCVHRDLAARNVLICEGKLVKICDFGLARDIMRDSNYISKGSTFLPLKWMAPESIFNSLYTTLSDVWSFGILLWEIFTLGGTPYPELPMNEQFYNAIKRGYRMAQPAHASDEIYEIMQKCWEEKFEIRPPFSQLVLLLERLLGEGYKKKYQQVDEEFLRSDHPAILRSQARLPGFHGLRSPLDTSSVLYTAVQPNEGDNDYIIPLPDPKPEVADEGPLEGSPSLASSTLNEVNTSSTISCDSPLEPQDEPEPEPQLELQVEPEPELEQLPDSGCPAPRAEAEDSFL

Rattus norvegicus [13] = assay: Volume of distribution at steady state in iv dosed Sprague-Dawley rat; assay type: ADME, organism-based; conditions: in vivo; in short: as §1
[14] = Tmax in po dosed Sprague-Dawley rat; assay type: ADME, organism-based; conditions: in vivo; in short: as §1
[15] = Cmax in po dosed Sprague-Dawley rat; assay type: ADME, organism-based; design: route oral; conditions: in vivo; in short: as §1

Compound	IC50 [1] [nM]	further results
Cc1cc(/C=C2/C(=O)Nc3ccccc32)c2cccccc1-2	> 1000	–
Cc1cc(/C=C2\C(=O)Nc3ccc(F)cc32)c2ccccc(OCCCN3CCOCC3)c1-2	224	–
Cc1cc(/C=C2/C(=O)Nc3cc(F)ccc32)c2ccccc(OCCCN(C)C)c1-2	742	–
Cc1cc(/C=C2/C(=O)Nc3c(F)cccc32)c2ccccc(OCCCN(C)C)c1-2	177	–
O=C1Nc2ccc(F)cc2/C1=C/c1cc(F)c2cccccc1-2	23	–
Cc1cc(/C=C2\C(=O)Nc3ccc(F)cc32)c2cccccc1-2	128	–
Cc1cc(/C=C2\C(=O)Nc3ccc(F)cc32)c2ccccc(OCCN3CCC(N(C)C)CC3)c1-2	18	–
Cc1cc(/C=C2\C(=O)Nc3ccc(F)cc32)c2ccccc(OCCN3CCOCC3)c1-2	19	–
Cc1cc(C=C2C(=O)Nc3ccc(F)cc32)c2ccccc(OCCN3CCC[C@H]3CO)c1-2 (mixture of isomers)	98	IC50 (MV4-11 [2]): 87 nM; AUC [3]: 3220 ng·h/mL; AUC [4]: 1410 ng·h/mL; bioavailability [5]: 22.8%; IC50 [6]: 186 nM; inhibition in vivo at 50 mg/kg (MV4-11 [7]): 99%; IC50 [8]: 67 nM; IC50 [9]: 44 nM; t1/2 (Rattus norvegicus [10]): 1.8 h; IC50 [11]: 70 nM; IC50 [12]: 28 nM; Vss/F (Rattus norvegicus [13]): 1.2324 L/kg; Tmax [14]: 2 h; Cmax [15]: 566 ng/mL
Cc1cc(/C=C2/C(=O)Nc3ccc(F)cc32)c2ccccc(OCCCN(C)C)c1-2	25	–
Cc1ccc2c(c1)/C(=C/c1ccc3cccccc1-3)C(=O)N2	> 1000	–
O=C1Nc2ccc(Br)cc2/C1=C/c1ccc2cccccc1-2	> 1000	–

More lines, main results first:

IC50 [1] [nM]	Compound	further results
60	Cc1cc(/C=C2/C(=O)Nc3ccc(F)cc32)c2cccccc1-2	–
12	Cc1cc(/C=C2\C(=O)Nc3ccc(F)cc32)c2ccccc(OCCCN(C)C)c1-2	–
> 1000	CN(C)S(=O)(=O)c1ccc2c(c1)/C(=C/c1ccc3cccccc1-3)C(=O)N2	–
5	Cc1cc(/C=C2\C(=O)Nc3ccc(F)c(F)c32)c2ccccc(OCCCN(C)C)c1-2	–
39	CCN(CC)CCCOc1ccccc2c(/C=C3\C(=O)Nc4ccc(F)cc43)cc(C)c1-2	–
14	CCN(CC)CCCOc1ccccc2c(/C=C3\C(=O)Nc4ccc(F)c(F)c43)cc(C)c1-2	–
17	Cc1cc(/C=C2\C(=O)Nc3ccc(F)c(F)c32)c2ccccc(OCCCN3CCCCC3)c1-2	–
> 1000	O=C1Nc2ccc(Br)cc2/C1=C\c1ccc2cccccc1-2	–
90	Cc1cc(/C=C2\C(=O)Nc3ncc(F)cc32)c2ccccc(OCCCN3CCOCC3)c1-2	–
> 1000	Cc1cc(/C=C2\C(=O)Nc3ccccc32)c2cccccc1-2	–
> 1000	O=C1Nc2ccc(F)cc2/C1=C/c1ccc2cccccc1-2	–
1460	Cc1cc(/C=C2\C(=O)Nc3ncccc32)c2ccccc(OCCCN(C)C)c1-2	–
12	Cc1cc(/C=C2\C(=O)Nc3ccc(F)c(F)c32)c2ccccc(OCCCN3CCOCC3)c1-2	–
30	CCN(CC)CCCOc1ccccc2c(/C=C3/C(=O)Nc4ccc(F)cc43)cc(C)c1-2	–
86	Cc1cc(/C=C2\C(=O)Nc3ncc(Br)cc32)c2ccccc(OCCCN3CCOCC3)c1-2	–
470	O=C1Nc2ccccc2C1=Cc1ccc2cccccc1-2	–
